Experimental data pooled from the literature.
Target: Serine/threonine-protein kinase PLK2 (PLK2, Homo sapiens, UniProt Q9NYY3)

| SMILES | assay | conditions | measurement | result |
| --- | --- | --- | --- | --- |
| CO[C@H]1CC[C@H](CNc2ccc(S(=O)(=O)NC(=O)c3ccc(N4CCN(CC5=C(c6ccc(Cl)cc6)CC(C)(C)CC5)CC4)cc3Oc3cnc4[nH]ccc4c3)cc2[N+](=O)[O-])CC1 | cell-free assay, competition with immobilised ligand | 1 µM | remaining binding | 100% |
| CCN(CC)CCNC(=O)c1c(C)[nH]c(/C=C2\C(=O)Nc3ccc(F)cc32)c1C | enzyme activity, inhibitor | 0.3 µM | inhibition | -2% |
| Nc1ncnc2occ(-c3ccc(NC(=O)Nc4cc(C(F)(F)F)ccc4F)cc3)c12 | cell-free assay, inhibitor | 20 µM | remaining signal | 0.1% |
| CCCS(=O)(=O)Nc1ccc(F)c(C(=O)c2c[nH]c3ncc(-c4ccc(Cl)cc4)cc23)c1F | enzyme activity, inhibitor | 1 µM | inhibition | < 10% |
| Cc1ccc(NC(=O)c2ccc(C)c(C(F)(F)F)c2)cc1C#Cc1nn(C2CCC(O)CC2)c2ncnc(N)c12 (stereo not shown) | cell-free assay | 10 µM | remaining signal | 109% |
| CC(C)(C)c1nc(-c2cccc(NS(=O)(=O)c3c(F)cccc3F)c2F)c(-c2ccnc(N)n2)s1 | enzyme activity, inhibitor, radiometric | 1 µM | remaining activity | 94% |
| CO[C@@H](C)c1c(Nc2ccc([C@@H](N(C)C(=O)C3CCS(=O)(=O)CC3)C(F)(F)F)cc2)cnc2cc(Cl)nn12 | cell-free assay, competition with immobilised ligand | 1 µM | remaining binding | 100% |
| COc1cc(Nc2c(C#N)cnc3cc(OCCCN4CCN(C)CC4)c(OC)cc23)c(Cl)cc1Cl | cell-free assay | 0.5 µM | remaining signal | 100% |
| Cc1ccc(Nc2nccc(N(C)c3ccc4c(C)n(C)nc4c3)n2)cc1S(N)(=O)=O | enzyme activity, inhibitor | 0.3 µM | inhibition | -15% |
| CCOc1cc(-c2nncn2C)ccc1Nc1ncc2cc(C)nc(NCC(C)(C)C)c2n1 | enzyme activity, inhibitor, FRET | 1 µM | inhibition | < 15% |
| Cc1cnc(NC2CCOCC2)nc1-n1cnc(C(=O)NC(CN)c2cc(F)cc(Cl)c2)c1 (stereo not shown) | enzyme activity, inhibitor, radiometric | 1 µM | remaining activity | 69% |
| O=C1CCc2cc(Nc3cc(OC4CCOCC4)c([N+](=O)[O-])cc3Cl)ccc2N1 | cell-free assay, competition with immobilised ligand | 1 µM | remaining binding | 92% |
| O=C1NC(=O)c2cc(Nc3ccc(F)cc3)c(Nc3ccc(F)cc3)cc21 | cell-free assay | 0.5 µM | remaining signal | 99.6% |
| Cc1sc(C(=O)NC2COC2)cc1-n1cc(NC(=O)Nc2c(F)cccc2Cl)cn1 | enzyme activity, inhibitor | 10 µM | remaining activity | 95.2% |
| C[S+]([O-])c1ccc(-c2nc(-c3ccncc3)c(-c3ccc(F)cc3)[nH]2)cc1 (stereo not shown) | cell-free assay | 0.5 µM | remaining signal | 95.6% |
| C[C@H](c1ccnc(Nc2nc3ccc(-c4cc(N(C)C)ncn4)cc3[nH]2)c1)N1CCN(C(=O)CC(F)(F)F)CC1 | cell-free assay, competition with immobilised ligand | 0.1 µM | remaining binding | 100% |
